High-throughput results (PubChem BioAssay)
Rows were chosen to be rich in hits. Some 4.3% of all compounds tested hit in one or more screens of this group.
STAT1 inh: reduces IFN-gamma driven STAT1 reporter signal | NIH 3T3 STAT1-luciferase reporter, luminescence | inhibition, % at 5.5 µM | 200,000 tested, 0.35% active;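 active = inhibition above a set limit, the mean inhibition across all tested compounds plus 3 SD, cut at about 34% in these data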;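 also: 0% = IFN-gamma with DMSO and 100% = IFN-gamma with 300 µM nifuroxazide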
STAT3 inh: inhibitors of IL-6 induced STAT3 signaling | U3A cells, IL-6 STAT3-luciferase reporter, luminescence; host cell line lacks STAT1 | inhibition, % at 5.5 µM | 190,000 tested, 0.89% active | AID 862;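 active = inhibition above the mean inhibition across all screened compounds plus 3 SD, cut at about 44% in these data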;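 also: 0% = DMSO only wells and 100% = 100 µM nifuroxazide control wells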
STAT3 activator: STAT3 signaling activation; U3A cells, IL-6 STAT3-luciferase reporter, luminescence; 100% = signal with IL-6 EC80 alone; activation (% of control), % at 5.6 µM; 190,000 tested, 0.91% active; AID 871;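 active = activation above the screen-wide mean of compound activation plus 3 SD, cut at about 130% in these data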;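 also: 0% = background luminescence of wells with medium and substrate only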
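Test system: Human STAT1-deficient U3A cells with stable STAT3-luciferase reporter | Also added: Interleukin-6, 33 ng/mL | Timing: Compound pre-incubation 1 h before IL-6, then 6 h stimulation at 37 °C | Technique: Luciferase reporter luminescence | Read-out: Percent of IL-6-only median luminescence | Benchmarks: IL-6-only wells as 100% reference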
STAT1 activator: activators of IFN-gamma induced STAT1 signaling. AID 932. activation (% of control), % at 5.5 µM. NIH 3T3 STAT1-luciferase reporter, luminescence; 100% = IFN-gamma alone, no compound. 200,000 tested, 2.6% active;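 active = activation above the screen-wide mean activation plus 3 SD, cut at about 130% in these data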;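 also: raw ratio to IFN-gamma control signal so 100% means no change and 0% no light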
Starred values were filed as active, the others as inactive; . = not tested or not shown.

SMILES | STAT1 inh | STAT3 inh | STAT3 activator | STAT1 activator
O=[N+]([O-])c1cc(Cl)ccc1-c1nc(-c2ccccc2)no1 | -99 | -6 | 103 | 188*
CC(=O)Nc1ccc(C(=O)OCCC(C)C)cc1 | -32 | 6 | 97 | 129*
C(=C\c1nc2ccccc2[nH]1)/c1ccccc1 | 43* | 82* | 37 | 61
Cc1ccc(C2CC(c3ccccc3)=NN2C(=S)Nc2ccccc2)o1 (centres undefined) | 0 | -3 | 102 | 100
Cc1cccc(-n2ncc3c(N(CCO)CCO)ncnc32)c1 | -31 | -11 | 109 | 130*
COC(=O)/C(C#N)=C1/SC=C(C)N1c1ccccc1 | -2 | -6 | 108 | 102
NC(=O)c1cccnc1Nc1cccc([N+](=O)[O-])c1 | -39 | -10 | 112 | 134*
O=C(Nc1nsc(-c2ccccc2)n1)c1ccc(F)cc1 | -33 | 28 | 83 | 129*
Oc1c(C=Nc2ccccc2)sc(=S)n1Cc1ccccc1 | -4 | 2 | 104 | 104
Cc1ccc(N=Nc2c(O)n(CN3CCOCC3)c3ccccc23)cc1 | -70 | -39 | 137* | 163*
O=C(Nc1cc2c(oc1=O)CCCC2=O)c1ccc(Cl)cc1 | -40 | 16 | 92 | 136*
CNC(=S)N(Cc1ccc2c(c1)OCO2)C1CC(=O)N(c2ccccc2)C1=O (centres undefined) | 8 | 6 | 96 | 93
C=CCOC(=O)Nc1snnc1C | 14 | 9 | 94 | 88
c1ccc(Sc2ncnc3c2oc2ccccc23)nc1 | -35 | -1 | 103 | 132*
CC(=O)c1sc2nc(-c3cccs3)ccc2c1N | -21 | -5 | 108 | 120
Clc1ccc(CN=C2Nc3ccccc3CS2)cc1 | -29 | -4 | 108 | 126
Cc1ccc(C(=O)N/C(=C/c2ccc(F)cc2)C(=O)NCc2ccncc2)cc1 | 2 | -8 | 110 | 99
COc1ccc(C(=O)Oc2ccc(F)cc2C(=O)/C=C/c2ccc(OC)c(OC)c2)cc1 | -1 | 0 | 99 | 101
COc1ccc(-n2cnc3cc(NCc4cccs4)ccc32)cc1 | -34 | -3 | 106 | 131*
COc1ccc(C2C(C(C)=O)=C(O)C(=O)N2c2ccc(Br)cn2)cc1 (centres undefined) | -9 | -36 | 134* | 108
Cc1cccc(-c2nc(=S)c3c(o2)CCCC3)c1 | -42 | -14 | 113 | 139*
Cc1cc(S(=O)(=O)N2CCN=C2c2ccccc2)c(Cl)cc1Cl | 3 | 1 | 101 | 96
CCOc1cc(/C=N/O)ccc1OCc1ccc(C)cc1 | -34 | -6 | 102 | 130*
CC1(C)C2CCC(C2)C1(C)NC(=O)CNCC1CCCCC1 (centres undefined) | 5 | -3 | 107 | 97
CCOc1ccc(-c2nnc(-c3ccncc3)o2)cc1 | -36 | 17 | 89 | 133*
SMILES | STAT1 inh | STAT3 inh | STAT3 activator | STAT1 activator
O=C(COn1nnc2ccccc21)NCC1CCCCC1 | -31 | -7 | 109 | 129*
CCOC(=O)C1C(c2cccc([N+](=O)[O-])c2)C2C(=O)NN=C2CC1(C)O (centres undefined) | -4 | 0 | 102 | 103
CC(=O)c1cccc(NC(=S)NC(=O)c2cccc(Cl)c2)c1 | -44 | -5 | 103 | 140*
CN1CCN(/N=C/c2ccc(N(c3ccccc3)c3ccccc3)cc2)CC1 | 2 | 6 | 99 | 97
O=C(CCN1C(=O)c2ccccc2C1=O)Nc1ccc(-c2nc3ccccc3s2)cc1 | -48 | 2 | 100 | 142*
Cc1cc(/C=C(\C#N)C(=O)OCC(=O)Nc2ccc(OC(F)F)cc2)c(C)n1CC(C)C | -3 | -8 | 107 | 103
CCC(=O)Nc1ccc(/C(C)=N/NC(=O)c2c(Br)c(C)nn2C)cc1 | 10 | 0 | 100 | 91
Cn1c(O)c(N=NC(=O)c2ccco2)c2ccccc21 | -24 | 20 | 86 | 121
COc1ccc(-c2csc(=Nc3c(C)n(C)n(-c4ccccc4)c3=O)n2C(C)(C)C)cc1 | -5 | 2 | 101 | 104
CCn1cnc2sc(C(=O)Oc3cccc(C)c3)c(C)c2c1=O | -36 | 24 | 88 | 132*
CS(=O)(=O)c1ccc2nc(NC(=O)c3ccco3)sc2c1 | -34 | 12 | 94 | 131*
Cc1ccc(O)c(C(=O)CC(=O)c2cccc(F)c2)c1 | -32 | 4 | 102 | 130*
O=C(CNC(=O)c1ccccc1Cl)OCC(=O)N1CCc2ccccc21 | -37 | -17 | 116 | 134*
O=C1OC(Nc2cc(Br)cc3cccnc23)c2ccccc21 (centres undefined) | 5 | -39 | 133* | 95
CN(C(=O)c1cc(-n2cnnc2)ccc1Cl)c1ccccc1 | -17 | -8 | 105 | 115
N/C(=N\OC(=O)c1ccc(F)cc1)c1ccc(Br)cc1 | -33 | 19 | 87 | 128
C=CCc1cc(/C=C2/NC(=O)N(CC(=O)OC)C2=O)cc(OC)c1O | 8 | 16 | 92 | 92
COc1ccc(CNCc2cccc(Oc3ccccc3)c2)cc1 | 3 | 10 | 96 | 96
Cc1csc2ncc(C(=O)Nc3ccccc3Cl)c(=O)n12 | -36 | . | . | 131*
COc1cc(NC(=O)c2ccccc2Cl)ccc1NC(=O)c1ccco1 | -51 | 21 | 85 | 146*
CS(=O)c1ccccc1-c1nc(-c2ccc(Cl)cc2)no1 (centres undefined) | -42 | 11 | 92 | 138*
COc1ccc(C(C)(C)C)cc1NC(=O)CNc1cccc2ccccc12 | 3 | -40 | 136* | 97
CS(=O)(=O)Nc1ccc(C2=NN(S(C)(=O)=O)C(c3ccc4c(c3)OCO4)C2)cc1 (centres undefined) | -49 | -16 | 116 | 143*
Cc1cc(C)cc(N(CC(=O)NC(C)(C)C)C(=O)CNC(=O)c2cccs2)c1 | 9 | 1 | 101 | 90
Cc1ccc(Cn2ccnc2C(=O)Nc2ccccc2)cc1 | -48 | -4 | 109 | 142*
SMILES | STAT1 inh | STAT3 inh | STAT3 activator | STAT1 activator
CCC(=O)N(C1=C(NC)C(=O)c2ccccc2C1=O)C(C)C | 7 | -1 | 103 | 93
CC/C(=N\NC(=O)c1c[nH]c2ccccc12)c1cccs1 | -41 | -12 | 115 | 136*
O=C(CNCCO)N1CCc2ccccc21 | 1 | -12 | 113 | 99
Cc1cc(N2CCCC2)ccc1/C=C1\NC(=S)N(C)C1=O | -34 | 21 | 86 | 129*
Cc1ccc2sc(-c3ccc(NC(=O)c4cc(-n5cnnc5)ccc4Cl)cc3)nc2c1 | -45 | 20 | 89 | 149*
Cn1c(NC(=S)Nc2ccccc2)nc2ccccc21 | -47 | 21 | 83 | 142*
Cc1cccc(-n2ncc3c(NCc4ccccc4)ncnc32)c1 | -21 | -8 | 107 | 121
CN(C)/C=N/c1nc2ccc3c(c2s1)CCCC3 | -43 | 0 | 107 | 139*
Cc1ccc(C(=O)O/N=C(\N)c2nonc2N)cc1 | -38 | 0 | 96 | 134*
N#CC1=C(N)Oc2c(oc(CO)cc2=O)C1c1ccsc1 (centres undefined) | -4 | -6 | 104 | 104
CSc1ccccc1-c1nnc(-c2ccccc2)o1 | -49 | -20 | 121 | 144*
N=C1N(/N=C/c2ccccc2)C(=Nc2ccccc2)C(=S)N1c1ccccc1 | -39 | 5 | 98 | 132*
CCOc1ccc(Br)cc1S(=O)(=O)NCc1ccncc1 | 9 | 11 | 94 | 91
O=C(COc1ccccc1)NNc1nc2c(F)cc(F)cc2s1 | 3 | -14 | 112 | 96
COc1ccc(-c2nc(-c3ccccn3)no2)cc1 | 96* | 109* | 8 | 10
CCc1nnc(NC(=O)CSc2nc3ccc(OC)cc3[nH]2)s1 | -3 | 8 | 97 | 102
